≈ marks a conversion by molar mass, not a printed value.
How the values were obtained:
KB [1] = test: Cytotoxicity against human KB cells after 72 hrs by neutral red staining; type: functional; conditions: read-out: ED50 (the source's name)
In short: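 Human nasopharyngeal carcinoma KB cells exposed in triplicate to five concentrations (50 to 0.01 µg/mL) of pure compound, or none, for 72 h at 37 °C. Living cells stained with neutral red and optical density read at 540 nm. ED50 is the concentration inhibiting cell growth to 50% of control.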

KB [2] = test: Growth inhibition of human KB cells at 5 to 6 ug/mL after 72 hrs by neutral red staining; type: functional

| SMILES | EC50 (KB [1]) [µg/mL] | Inhibition (KB [2]) [%] |
| --- | --- | --- |
| CCC(C)C(=O)c1c2c(c3oc(=O)cc(-c4ccccc4)c3c1O)C[C@@H](C(C)(C)O)O2 (stereo not given in full) | 5 (≈ 11.8 µM) |  |
| COc1cccc2c1C(=O)c1c(O)c3c(c(O)c1C2=O)C[C@@](O)(C(=O)CO)C[C@@H]3O[C@H]1C[C@H](N)[C@H](O)[C@H](C)O1 [DOXORUBICIN] | 0.058 (≈ 0.107 µM) |  |
| CC(C)CC(=O)c1c(O)c2c(c3c(-c4ccccc4)cc(=O)oc13)O[C@H](C(C)(C)O)C2 | 9 (≈ 21.3 µM) | 50 |
| CCCC(=O)c1c2c(c3oc(=O)cc(-c4ccccc4)c3c1O)C[C@@H](C(C)(C)O)O2 | 6 (≈ 14.7 µM) |  |
| C=C(C)[C@@H]1Cc2c(c(C(=O)CC(C)C)c(O)c3c(-c4ccccc4)cc(=O)oc23)O1 | 40 (≈ 98.9 µM) |  |
| CC(C)CC(=O)c1c2c(c3oc(=O)cc(-c4ccccc4)c3c1O)C[C@@H](C(C)(C)O)O2 [CYCLOMAMMEISIN] | 6 (≈ 14.2 µM) |  |
| CCC(C)C(=O)c1c(O)c2c(c3c(-c4ccccc4)cc(=O)oc13)O[C@H](C(C)(C)O)C2 (stereo not given in full) | 15 (≈ 35.5 µM) | 50 |
| CCCC(=O)c1c(O)c2c(c3c(-c4ccccc4)cc(=O)oc13)O[C@H](C(C)(C)O)C2 |  | 50 |

Source: ChEMBL document CHEMBL1150829, “Novel cytotoxic 4-phenylfuranocoumarins from Calophyllum dispar” (2001)
